Measured values reported in PubChem BioAssay AID588752 (Vanderbilt Specialized Chemistry Center, 2011).
The source made the active and inactive calls. No rule for the calls is given here.

Target: Muscarinic acetylcholine receptor M5 (Rattus norvegicus) (UniProt P08911)
Test: rat M5 receptor positive allosteric modulation, dose response, selectivity assay, CHO cells, Fluo-4 calcium mobilization (AID 588752)
Conditions: Fluo-4, ACh EC20, at 30 µM (top of the series)
How it was run: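 Material: rat M5 stable CHO cell line. Also added: acetylcholine at EC20, then acetylcholine at EC80. Times: 144 s compound pre-incubation, 86 s to EC80, 37 °C. Detection: kinetic calcium fluorescence, Fluo-4 AM dye.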

Sequence of Muscarinic acetylcholine receptor M5 (Rattus norvegicus) (P08911 whole entry, looked up): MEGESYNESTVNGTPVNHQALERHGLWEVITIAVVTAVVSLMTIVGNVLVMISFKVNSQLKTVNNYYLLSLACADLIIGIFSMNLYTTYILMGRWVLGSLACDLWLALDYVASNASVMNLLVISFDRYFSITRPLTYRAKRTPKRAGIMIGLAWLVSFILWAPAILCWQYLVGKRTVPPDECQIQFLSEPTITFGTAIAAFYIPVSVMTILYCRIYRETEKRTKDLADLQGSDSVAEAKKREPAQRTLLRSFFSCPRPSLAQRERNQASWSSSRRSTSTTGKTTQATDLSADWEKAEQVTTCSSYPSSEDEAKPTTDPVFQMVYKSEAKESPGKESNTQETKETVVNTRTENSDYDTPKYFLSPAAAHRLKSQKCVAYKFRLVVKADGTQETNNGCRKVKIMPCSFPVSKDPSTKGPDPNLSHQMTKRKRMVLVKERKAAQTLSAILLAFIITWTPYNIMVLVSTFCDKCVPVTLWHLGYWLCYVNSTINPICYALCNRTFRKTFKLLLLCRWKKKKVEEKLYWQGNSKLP

Compound | outcome
Cc1nc2sc(C(=O)NCc3ccc4c(c3)OCO4)c(N)c2c(C)c1Cl | inactive
Cc1nc2sc(C(=O)NCc3ccncn3)c(N)c2c(C)c1Cl | inactive
Cc1nc2sc(C(=O)NC3CC3)c(N)c2c(C)c1Cl | inactive
Cc1nc2sc(C(=O)NCc3nccs3)c(N)c2c(C)c1Cl | inactive
Cc1nc2sc(C(=O)NCc3ccncc3)c(N)c2c(C)c1Cl | inactive
Cc1nc2sc(C(=O)NCCc3ccncc3)c(N)c2c(C)c1Cl | inactive
Cc1nc2sc(C(=O)NCc3cccc(F)c3F)c(N)c2c(C)c1Cl | inactive
Cc1nc2sc(C(=O)NCc3ccccc3)c(N)c2c(C)c1Cl | inactive
Cc1nc2sc(C(=O)NCc3cccnc3)c(N)c2c(C)c1Cl | inactive
